Source: ChEMBL document CHEMBL3585252, “Selaginellin and biflavonoids as protein tyrosine phosphatase 1B inhibitors from Selaginella tamariscina and their glucose uptake stimulatory effects” (Bioorg Med Chem, 2015)

Columns and labels:
[1] = target: T1, Tyrosine-protein phosphatase non-receptor type 1 (Mus musculus) (UniProt P35821); experiment: Inhibition of PTP1B in mouse 3T3L1 cells assessed as stimulation of 2-NBDG uptake preincubated for 24 hrs followed by 2-NBDG addition measured after 30 mins by fluorescence reader analysis; type: cell-based; conditions: 3T3-L1
T1 sequence (whole entry): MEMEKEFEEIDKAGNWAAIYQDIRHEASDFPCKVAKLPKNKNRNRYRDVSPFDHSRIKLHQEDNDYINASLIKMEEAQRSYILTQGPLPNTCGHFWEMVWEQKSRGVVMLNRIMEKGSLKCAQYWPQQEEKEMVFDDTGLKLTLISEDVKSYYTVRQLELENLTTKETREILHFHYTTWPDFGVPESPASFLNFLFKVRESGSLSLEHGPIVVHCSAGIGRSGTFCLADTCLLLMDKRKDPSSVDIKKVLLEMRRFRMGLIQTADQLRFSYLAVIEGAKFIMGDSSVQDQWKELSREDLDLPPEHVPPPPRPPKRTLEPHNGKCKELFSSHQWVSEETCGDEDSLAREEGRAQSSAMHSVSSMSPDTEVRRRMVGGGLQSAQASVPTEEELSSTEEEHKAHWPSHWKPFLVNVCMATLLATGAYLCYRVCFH
Method in brief: (§1)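 3T3-L1 preadipocytes were grown to confluence and differentiated for 8 days (days 0–8). Mature adipocytes were treated with compound at 5 and 10 µM, or with insulin at 100 nM; DMSO was the vehicle control. 2-NBDG was then added for 30 min. Uptake is expressed as fold induction over the DMSO control.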

[2] = target: T1, Tyrosine-protein phosphatase non-receptor type 1 (Mus musculus); experiment: Inhibition of PTP1B in mouse 3T3L1 cells assessed as stimulation of 2-NBDG uptake at 10 uM preincubated for 24 hrs followed by 2-NBDG addition measured after 30 mins by fluorescence reader analysis relative to control; type: cell-based; conditions: 3T3-L1; method in brief: as §1
[3] = Cytotoxicity against mouse 3T3L1 cells assessed as inhibition of cell viability at 5 to 10 uM after 48 hrs by MTT assay; type: cell-based; conditions: 3t3-l1, 48 h
Method in brief: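 Differentiated 3T3-L1 adipocytes were exposed to compound at 5 and 10 µM without 2-NBDG. Viability was read by MTT assay.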

[4] = target: T2, Tyrosine-protein phosphatase non-receptor type 1 (Homo sapiens) (UniProt P18031); experiment: (§2) Inhibition of human recombinant PTP1B using p-NPP as substrate preincubated for 10 mins followed by substrate addition measured after 20 mins by microplate reader analysis
T2 sequence (whole entry): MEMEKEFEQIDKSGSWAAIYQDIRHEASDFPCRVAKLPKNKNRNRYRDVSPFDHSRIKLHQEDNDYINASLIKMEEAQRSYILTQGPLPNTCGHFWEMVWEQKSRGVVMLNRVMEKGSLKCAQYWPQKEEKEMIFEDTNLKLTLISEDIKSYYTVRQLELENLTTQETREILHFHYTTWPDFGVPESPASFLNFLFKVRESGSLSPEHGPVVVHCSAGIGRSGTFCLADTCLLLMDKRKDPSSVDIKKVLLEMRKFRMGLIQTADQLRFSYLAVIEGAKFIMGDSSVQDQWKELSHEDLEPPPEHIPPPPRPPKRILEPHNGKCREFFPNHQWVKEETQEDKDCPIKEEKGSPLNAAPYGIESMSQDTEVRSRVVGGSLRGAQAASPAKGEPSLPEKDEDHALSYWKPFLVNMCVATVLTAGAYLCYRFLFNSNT
Method in brief: (§3)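 Enzyme inhibition was tested at graded concentrations. IC50 was obtained by regression analysis and reported as mean ± SD of three replicates.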

[5] = target: T3, Tyrosine-protein phosphatase non-receptor type 1 (Homo sapiens, UniProt P18031); experiment: as §2; method in brief: as §3
T3 sequence (P18031 whole entry): T2 sequence (whole entry)

[6] = target: T3, Tyrosine-protein phosphatase non-receptor type 1; experiment: Mixed-competitive inhibition of human recombinant PTP1B using p-NPP as substrate preincubated for 10 mins followed by substrate addition measured after 20 mins by Lineweaver-Burk/Dixon plot analysis
Method in brief: (§4)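 Kinetic mode and Ki came from Lineweaver–Burk and Dixon plots of initial velocity at several substrate and inhibitor concentrations. Ki was read as the negative x-axis value where three Dixon lines intersect. Data are the mean reciprocal initial velocity, n = 3 replicates per substrate concentration.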

[7] = target: T3, Tyrosine-protein phosphatase non-receptor type 1; experiment: Uncompetitive inhibition of human recombinant PTP1B using p-NPP as substrate preincubated for 10 mins followed by substrate addition measured after 20 mins by Lineweaver-Burk/Dixon plot analysis; method in brief: as §4
[8] = target: T3, Tyrosine-protein phosphatase non-receptor type 1; experiment: Competitive inhibition of human recombinant PTP1B using p-NPP as substrate preincubated for 10 mins followed by substrate addition measured after 20 mins by Lineweaver-Burk/Dixon plot analysis; method in brief: as §4

| Structure (SMILES) | inhibition [1] | fold change (FC) [2] | inhibition [4] | IC50 [5] [µM] | Ki [6] [µM] | Ki [7] [µM] | Ki [8] [µM] | Activity [3] |
| --- | --- | --- | --- | --- | --- | --- | --- | --- |
| O=C(O)c1c(-c2ccc(O)cc2)ccc(CO)c1C#Cc1ccc(O)cc1 | Dose-dependent effect | 1.24 | Dose-dependent effect | 13.2 | 14.5 | – | – | Non-toxic |
| O=C1C[C@@H](c2cc(-c3c(O)ccc4c(=O)cc(-c5ccc(O)cc5)oc34)c(O)cc2O)Oc2cc(O)cc(O)c21 | Dose-dependent effect | – | Dose-dependent effect | 9.8 | – | 10.4 | – | Non-toxic |
| O=c1c(-c2c(O)cc(O)c3c(=O)cc(-c4ccc(O)cc4)oc23)c(-c2ccc(O)cc2)oc2cc(O)cc(O)c12 | Dose-dependent effect | 1.44 | Dose-dependent effect | 4.5 | 4.6 | – | – | Non-toxic |
| O=c1cc(-c2ccc(O)c(-c3c(O)cc(O)c4c(=O)cc(-c5ccc(O)cc5)oc34)c2)oc2cc(O)cc(O)c12 [AMENTOFLAVONE] | Dose-dependent effect | – | Dose-dependent effect | 7.4 | 7.8 | – | – | Non-toxic |

Further lines, with some results ahead:

| inhibition [1] | fold change (FC) [2] | inhibition [4] | IC50 [5] [µM] | Ki [6] [µM] | Ki [7] [µM] | Ki [8] [µM] | Structure (SMILES) | Activity [3] |
| --- | --- | --- | --- | --- | --- | --- | --- | --- |
| Dose-dependent effect | – | Dose-dependent effect | 9.6 | – | – | 10.7 | O=c1cc(-c2ccc(O)cc2)oc2c(-c3c(O)cc(O)c4c(=O)cc(-c5ccc(O)cc5)oc34)c(O)cc(O)c12 [CUPRESSUFLAVONE] | Non-toxic |
| Dose-dependent effect | – | Dose-dependent effect | 6.2 | 6.8 | – | – | O=c1cc(-c2ccc(O)c(-c3c(O)cc4oc(-c5ccc(O)cc5)cc(=O)c4c3O)c2)oc2cc(O)cc(O)c12 [ROBUSTAFLAVONE] | Non-toxic |
| Dose-dependent effect | 1.47 | Dose-dependent effect | 5.4 | 4.5 | – | – | O=c1cc(-c2ccc(O)c(-c3c(-c4ccc(O)cc4)oc4cc(O)cc(O)c4c3=O)c2)oc2cc(O)cc(O)c12 [TAIWANIAFLAVONE] | Non-toxic |
